Active and inactive are the calls of the source. No cut-off for these calls is given here.
Columns and labels:
[1] = tested on: SGC-7901; test: Antiproliferative activity against human SGC7901 cells after 72 hrs by sulforhodamine B assay; assay type: functional, cell-based; conditions: SGC-7901, 72 h
Procedure, shortened: (§1)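 Cells seeded and exposed in triplicate to graded compound concentrations for 72 h. Suspension cells read by MTT conversion to coloured product; adherent cells read by sulforhodamine B. IC50 (50% growth inhibition versus untreated control) derived by the Logit method.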

[2] = tested on: HL-60; test: Antiproliferative activity against human HL60 cells after 72 hrs by sulforhodamine B assay; assay type: functional, cell-based; conditions: HL-60, 72 h, in the assay text read “MTT assay” for “sulforhodamine B assay”; procedure, shortened: as §1
[3] = target: T1, DNA topoisomerase 2-alpha (Homo sapiens, UniProt P11388); test: Inhibition of human topoisomerase 2 alpha-mediated decatenation of kDNA at 100 uM after 15 mins
T1 sequence (P11388 whole entry): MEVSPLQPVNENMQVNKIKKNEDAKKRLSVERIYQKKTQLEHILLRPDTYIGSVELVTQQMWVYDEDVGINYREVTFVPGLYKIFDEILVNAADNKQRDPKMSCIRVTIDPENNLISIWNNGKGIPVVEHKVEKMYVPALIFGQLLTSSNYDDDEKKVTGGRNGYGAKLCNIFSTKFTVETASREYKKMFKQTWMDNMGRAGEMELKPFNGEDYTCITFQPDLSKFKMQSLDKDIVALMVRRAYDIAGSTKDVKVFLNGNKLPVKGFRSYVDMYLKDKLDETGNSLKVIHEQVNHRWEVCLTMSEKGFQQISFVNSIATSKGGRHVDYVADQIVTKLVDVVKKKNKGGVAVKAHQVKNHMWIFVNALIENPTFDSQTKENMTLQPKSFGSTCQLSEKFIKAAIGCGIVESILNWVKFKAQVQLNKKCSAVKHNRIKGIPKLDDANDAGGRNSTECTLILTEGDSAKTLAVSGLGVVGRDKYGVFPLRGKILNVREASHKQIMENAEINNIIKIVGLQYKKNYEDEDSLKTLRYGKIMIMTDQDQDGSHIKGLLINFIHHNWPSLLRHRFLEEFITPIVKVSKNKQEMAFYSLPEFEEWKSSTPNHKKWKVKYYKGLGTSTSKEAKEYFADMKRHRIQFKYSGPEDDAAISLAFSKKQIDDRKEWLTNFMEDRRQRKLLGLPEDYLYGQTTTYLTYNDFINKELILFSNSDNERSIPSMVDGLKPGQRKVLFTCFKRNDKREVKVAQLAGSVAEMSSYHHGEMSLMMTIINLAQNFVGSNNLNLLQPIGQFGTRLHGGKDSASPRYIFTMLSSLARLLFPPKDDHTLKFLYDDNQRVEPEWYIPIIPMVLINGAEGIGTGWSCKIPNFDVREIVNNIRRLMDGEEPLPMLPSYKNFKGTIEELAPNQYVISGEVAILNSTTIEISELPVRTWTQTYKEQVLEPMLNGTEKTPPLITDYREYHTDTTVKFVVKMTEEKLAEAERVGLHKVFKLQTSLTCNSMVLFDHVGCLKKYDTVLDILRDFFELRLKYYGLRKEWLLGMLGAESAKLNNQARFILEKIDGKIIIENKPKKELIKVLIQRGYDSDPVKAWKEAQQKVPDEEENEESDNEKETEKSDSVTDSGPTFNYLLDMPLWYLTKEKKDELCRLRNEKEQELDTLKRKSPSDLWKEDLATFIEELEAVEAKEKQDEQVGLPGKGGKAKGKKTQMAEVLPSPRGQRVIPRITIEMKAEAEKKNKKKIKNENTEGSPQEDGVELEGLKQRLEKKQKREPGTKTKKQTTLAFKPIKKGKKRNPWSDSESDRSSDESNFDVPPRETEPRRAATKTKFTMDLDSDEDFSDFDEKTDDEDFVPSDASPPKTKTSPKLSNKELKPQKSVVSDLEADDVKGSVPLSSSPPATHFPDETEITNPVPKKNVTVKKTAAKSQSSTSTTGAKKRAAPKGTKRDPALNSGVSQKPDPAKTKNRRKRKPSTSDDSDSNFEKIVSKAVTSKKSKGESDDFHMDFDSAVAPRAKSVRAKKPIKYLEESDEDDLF

[4] = tested on: HeLa; test: Antiproliferative activity against human HeLa cells after 72 hrs by sulforhodamine B assay; assay type: functional, cell-based; procedure, shortened: as §1
[5] = tested on: HT-29; test: Antiproliferative activity against human HT-29 cells after 72 hrs by sulforhodamine B assay; assay type: functional, cell-based; conditions: HT-29, 72 h; procedure, shortened: as §1
[6] = tested on: Nucleic Acid; test: Inhibition of Fenton's reaction mediated DNA strand break in Escherichia coli pBR322 at 0.1 to 1 uM by gel electrophoresis; assay type: nucleic-acid assay
Procedure, shortened: (§2)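 pBR322 (0.2 μg) incubated 30 min at room temperature in 13 mM Hepes pH 7.2 with 1 mM H2O2 and 10 μM FeSO4 plus compound. Run on 1% agarose containing 0.1 μg/mL ethidium bromide at 90 V for 60 min. Bands quantified; % supercoiled = 1.4SC/(L+OC+1.4SC)×100.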

[7] = tested on: HT-29; test: Cell cycle arrest in nocodazole pretreated human HT-29 cells assessed as accumulation at M phase at 10 uM after 24 hrs; assay type: functional, cell-based
Procedure, shortened: (§3)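 HT-29 cells stained with propidium iodide; cell-cycle distribution determined by flow cytometry.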

[8] = tested on: HT-29; test: Cell cycle arrest in nocodazole pretreated human HT-29 cells assessed as accumulation at M phase at 5 uM after 24 hrs; assay type: functional, cell-based; procedure, shortened: as §3
[9] = tested on: Nucleic Acid; test: Inhibition of Fenton's reaction mediated DNA strand break in Escherichia coli pBR322 at 1 to 100 uM by gel electrophoresis; assay type: nucleic-acid assay; procedure, shortened: as §2
[10] = tested on: Nucleic Acid; test: Inhibition of Fenton's reaction mediated DNA strand break in Escherichia coli pBR322 by gel electrophoresis; assay type: nucleic-acid assay; procedure, shortened: as §2
[11] = target: T1, DNA topoisomerase 2-alpha; test: Inhibition of human topoisomerase 2alpha-mediated relaxation of pBR322 up to 125 uM

Question: For Cc1csc2sc(/C=N/NC(N)=S)c(C)c12, which IC50 [1] is on record?
Answer: The IC50 was > 100 µM.

Question: And the IC50 [2]?
Answer: The IC50 was > 100 µM.

Question: What about the “inhibition (active/not active)” value [3] of the same compound?
Answer: The value was “inactive”.

Question: What about the IC50 [4] of the same compound?
Answer: Its IC50 is 1.12 µM.

Question: What about the IC50 [5] of the same compound?
Answer: Its IC50 is 57.5 µM.

Question: NC(=S)N/N=C/c1cc2cccnc2s1 was tested. Which IC50 [1] did it give?
Answer: Its IC50 is 100 µM.

Question: What about the IC50 [2] of the same compound?
Answer: Its IC50 is > 100 µM.

Question: And the IC50 [4]?
Answer: Its IC50 is 6.29 µM.

Question: And the IC50 [5]?
Answer: The IC50 was > 100 µM.

Question: What does the source list for FC(F)(F)c1ccc(NC(=S)N/N=C/c2ccc3ccccc3n2)cc1?
Answer: IC50 [1]: 72.2 µM; IC50 [2]: 34.9 µM; IC50 [4]: 59.1 µM; IC50 [5]: 63.9 µM

Question: How did the IC50 [1] turn out when Cc1cccc(NC(=S)N/N=C/c2ccc3ccccc3n2)c1 was run?
Answer: Its IC50 is > 100 µM.

Question: What about the IC50 [2] of the same compound?
Answer: Its IC50 is > 100 µM.

Question: What about the IC50 [4] of the same compound?
Answer: The IC50 was > 100 µM.

Question: And the IC50 [5]?
Answer: The IC50 was > 100 µM.

Question: With NC(=S)N/N=C/c1ccc2ccccc2n1 as the compound, how does the IC50 [1] read?
Answer: The IC50 was 32.7 µM.

Question: And the IC50 [2]?
Answer: The IC50 was > 100 µM.

Question: What about the “inhibition (active/not active)” value [3] of the same compound?
Answer: The value was “inactive”.

Question: And the IC50 [4]?
Answer: The IC50 was 0.96 µM.

Question: And the IC50 [5]?
Answer: Its IC50 is 100 µM.

Question: With S=C(N/N=C/c1ccc2ccccc2n1)Nc1ccccc1 as the compound, how does the IC50 [1] read?
Answer: The IC50 was 26.5 µM.

Question: And the IC50 [2]?
Answer: Its IC50 is 9.13 µM.

Question: And the IC50 [4]?
Answer: Its IC50 is 27.4 µM.

Question: What about the IC50 [5] of the same compound?
Answer: The IC50 was 17 µM.

Question: Which results are given for CN(C)C(=S)N/N=C/c1ccc2cccnc2n1?
Answer: IC50 [1]: 0.63 µM; IC50 [2]: 0.56 µM; inhibition (active/not active) [3]: Active; IC50 [4]: 0.97 µM; IC50 [5]: 0.41 µM

Question: With Cc1ccccc1NC(=S)N/N=C/c1ccc2ccccc2n1 as the compound, how does the IC50 [1] read?
Answer: The IC50 was > 100 µM.

Question: And the IC50 [2]?
Answer: Its IC50 is 73.2 µM.

Question: What about the “inhibition (active/not active)” value [3] of the same compound?
Answer: The value was “inactive”.

Question: What about the IC50 [4] of the same compound?
Answer: The IC50 was > 100 µM.

Question: And the IC50 [5]?
Answer: The IC50 was 42.2 µM.

Question: How did the inhibition [6] turn out when CC(=O)N(O)CCCCCNC(=O)CCC(=O)N(O)CCCCCNC(=O)CCC(=O)N(O)CCCCCN was run?
Answer: The inhibition was “Active”.

Question: What about the Activity [7] of the same compound?
Answer: Its Activity is “Active”.

Question: What about the Activity [8] of the same compound?
Answer: Its Activity is “Active”.

Question: And the inhibition [9]?
Answer: Its inhibition is “Active”.

Question: What about the inhibition [10] of the same compound?
Answer: Its inhibition is “Dose-dependent effect”.

Question: What about the inhibition [11] of the same compound?
Answer: Its inhibition is “inactive”.

Question: Which IC50 [1] does the source give for NC(=S)N/N=C/c1nc2ccccc2c2ncccc12 here?
Answer: The IC50 was 7.36 µM.

Question: What about the IC50 [2] of the same compound?
Answer: Its IC50 is > 100 µM.

Question: What about the “inhibition (active/not active)” value [3] of the same compound?
Answer: The value was “Active”.

Question: And the IC50 [4]?
Answer: Its IC50 is 21.9 µM.

Question: And the IC50 [5]?
Answer: The IC50 was 11.5 µM.

Question: Which IC50 [1] does the source give for S=C(NCc1ccccc1)N/N=C/c1ccc2ccccc2n1 here?
Answer: Its IC50 is 53.7 µM.

Question: And the IC50 [2]?
Answer: The IC50 was 21.9 µM.

Question: And the IC50 [4]?
Answer: Its IC50 is 62.8 µM.

Question: What about the IC50 [5] of the same compound?
Answer: The IC50 was 75.7 µM.

Question: With CN(C)C(=S)N/N=C/c1nc2ccccc2c2ncccc12 as the compound, how does the IC50 [1] read?
Answer: The IC50 was 0.04 µM.

Question: And the IC50 [2]?
Answer: Its IC50 is 0.43 µM.

Question: What about the “inhibition (active/not active)” value [3] of the same compound?
Answer: Its value is “Active”.

Question: And the IC50 [4]?
Answer: Its IC50 is 1.72 µM.

Question: What about the IC50 [5] of the same compound?
Answer: The IC50 was 0.04 µM.

Question: Fc1ccccc1NC(=S)N/N=C/c1ccc2ccccc2n1 was tested. Which IC50 [1] did it give?
Answer: The IC50 was > 100 µM.

Question: And the IC50 [2]?
Answer: The IC50 was > 100 µM.

Question: What about the IC50 [4] of the same compound?
Answer: The IC50 was > 100 µM.

Question: What about the IC50 [5] of the same compound?
Answer: Its IC50 is > 100 µM.

Question: How did the IC50 [1] turn out when CC(C)c1cccc(C(C)C)c1NC(=S)N/N=C/c1ccc2ccccc2n1 was run?
Answer: Its IC50 is 23.5 µM.

Question: And the IC50 [2]?
Answer: The IC50 was 19.5 µM.

Question: And the IC50 [4]?
Answer: The IC50 was 16.4 µM.

Question: And the IC50 [5]?
Answer: Its IC50 is 20.7 µM.

Question: Which results are given for Fc1cccc(NC(=S)N/N=C/c2ccc3ccccc3n2)c1?
Answer: IC50 [1]: 79.9 µM; IC50 [2]: 43.8 µM; inhibition (active/not active) [3]: inactive; IC50 [4]: 70.1 µM; IC50 [5]: 74.7 µM

Question: Which results are given for NC(=S)N/N=C/c1cc2ccccc2s1?
Answer: IC50 [1]: > 100 µM; IC50 [2]: > 100 µM; inhibition (active/not active) [3]: inactive; IC50 [4]: 6.77 µM; IC50 [5]: 99.2 µM

Question: With S=C(N/N=C/c1ccc2ccccc2n1)Nc1ccccc1Br as the compound, how does the IC50 [1] read?
Answer: The IC50 was > 100 µM.

Question: And the IC50 [2]?
Answer: Its IC50 is > 100 µM.

Question: What about the IC50 [4] of the same compound?
Answer: The IC50 was > 100 µM.

Question: And the IC50 [5]?
Answer: Its IC50 is > 100 µM.

Question: What does the source list for S=C(N/N=C/c1ccc2ccccc2n1)Nc1cccc(Cl)c1?
Answer: IC50 [1]: 61.3 µM; IC50 [2]: 28.8 µM; IC50 [4]: 52.5 µM; IC50 [5]: 48.1 µM

Question: COc1ccc(NC(=S)N/N=C/c2ccc3ccccc3n2)cc1 was tested. Which IC50 [1] did it give?
Answer: Its IC50 is 89.6 µM.

Question: What about the IC50 [2] of the same compound?
Answer: Its IC50 is 43.8 µM.

Question: What about the IC50 [4] of the same compound?
Answer: The IC50 was 72.6 µM.

Question: What about the IC50 [5] of the same compound?
Answer: The IC50 was 82.3 µM.

Question: S=C(N/N=C/c1ccc2ccccc2n1)Nc1cccc(Br)c1 was tested. Which IC50 [1] did it give?
Answer: Its IC50 is 78.6 µM.

Question: What about the IC50 [2] of the same compound?
Answer: The IC50 was 53.8 µM.

Question: And the IC50 [4]?
Answer: Its IC50 is 70 µM.

Question: And the IC50 [5]?
Answer: The IC50 was 58.9 µM.

Reference: ChEMBL document CHEMBL1157101, “A series of alpha-heterocyclic carboxaldehyde thiosemicarbazones inhibit topoisomerase IIalpha catalytic activity” (J Med Chem, 2010)
